This is an account of results in ChEMBL document CHEMBL3813673, “Bistacrine derivatives as new potent antimalarials” (Bioorg Med Chem, 2016).

What is called inhibition is the change of the read-out against control, counted positive when it falls.

Series [1] in a line: Cytotoxicity against mouse J774.1 cells after 24 hrs by AlamarBlue based cytotoxicity assay. It counts as cell-based. As to conditions: J774.1, 24 h. The essentials: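 Compounds dissolved in DMSO and serially diluted. Cells incubated with them at 37 °C, 5% CO2 for 24 h. AlamarBlue solution then added and plates incubated for a further 24 and 48 h.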
Series [2] has as its system Plasmodium falciparum. The experiment in a line: Antimalarial activity against chloroquine-sensitive ring-stage Plasmodium falciparum 3D7 assessed as parasite viability after 72 hrs by malstat assay. In kind it is functional, organism-based. As to conditions: 3D7, 72 h. The essentials:
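P. falciparum 3D7: synchronized ring stages plated at 1% parasitemia with compounds dissolved in DMSO; 0.5% DMSO as negative control. Cultured in triplicate for 72 h, then viability read by Malstat assay (parasite lactate dehydrogenase activity). Each compound tested twice; IC50 and standard deviation calculated.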

A short description of series [3]: Selectivity index, ratio of IC50 for mouse J774.1 cells to IC50 for chloroquine-sensitive ring-stage Plasmodium falciparum 3D7. As to conditions: read-out: Ratio IC50. It counts as toxicity.
A short description of series [4]: Selectivity index, ratio of IC50 for mouse J774.1 cells to IC50 for ring-stage Plasmodium falciparum Dd2. As to conditions: read-out: Ratio IC50. It counts as toxicity.
The nature of series [5]: Reversible inhibition of recombinant Plasmodium falciparum falcipain 2 assessed as hydrolysis of Cbz-Phe-Arg-AMC measured after 10 mins by spectrofluorometric method. Put shortly:
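Substrate added to buffer containing falcipain-2 and a range of inhibitor concentrations. Fluorescence (ex 380, em 460 nm) followed over 10 min, in duplicate. Slopes (ΔF/min) of the progress curves plotted against inhibitor concentration; IC50 obtained by nonlinear regression.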

For series [6], the system named is Plasmodium falciparum. The experiment in a line: Antimalarial activity against chloroquine-resistant Plasmodium falciparum Dd2 assessed as parasite viability after 72 hrs by malstat assay. In kind it is functional, organism-based. As to conditions: Dd2, 72 h.
For series [7], the system named is Plasmodium falciparum. Put plainly: Inhibition of recombinant Plasmodium falciparum falcipain 2 assessed as hydrolysis of Cbz-Phe-Arg-AMC measured after 5 mins at 20 uM by spectrofluorometric method. Put shortly: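 Recombinant falcipain-2 with Cbz-Phe-Arg-AMC substrate in 50 mM sodium acetate, pH 5.5, with 5 mM EDTA and 200 mM NaCl. Released AMC read by fluorescence (ex 380 nm, em 460 nm). Single-concentration screen; compounds giving over 35% inhibition went on to kinetic assays. Run twice.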

Series [8] is described as follows: Inhibition of beta-hematin formation. It counts as physicochemical. The essentials:
(§1)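 Heme–pyridine complex absorbance, which obeys Lambert–Beer's law, used to quantify free heme in heme/hemozoin mixtures and so judge inhibition of β-hematin formation. Chloroquine served as positive control and DMSO as negative control.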

The nature of series [9]: Inhibition of beta-hematin formation in acetate solution at pH 4.5 measured after 60 mins by pyridine-based spectrophotometric assay. In kind it is physicochemical. Put shortly:
as §1

Take `Nc1c2c(nc3ccc(Cl)cc13)CCCC2`: the figures for the IC50 in series [1] and in series [2] were 43200 nM and 4020 nM, respectively.

Take `CC1CCc2c(nc3cc(Cl)ccc3c2NCCCCCCNc2c3c(nc4cc(Cl)ccc24)CC(C)CC3)C1` (stereo unspecified): the IC50 in [1] turned out to be 1500 nM; in [2] it was 50 nM. The selectivity ratio in [3] amounted to 30.

For the compound `Cc1ccc2nc3c(c(N)c2c1)CCCC3`, the IC50 was found to be 44300 nM in [1] and 2040 nM in series [2].

Regarding `c1ccc2c(NCCCCCCCCNc3c4c(nc5ccccc35)CCCC4)c3c(nc2c1)CCCC3`, the figures for the selectivity ratio in series [4] and in series [3] were 6.33 and 17.3, respectively. The IC50 worked out at 17100 nM in [5], 300 nM in series [6], 1900 nM in [1] and 110 nM in series [2]. Also, the inhibition in series [7] stood at 34.4%.

Take `CCCC1CCc2nc3ccc(Cl)cc3c(N)c2C1` (stereo unspecified): the IC50 in series [1] turned out to be 8400 nM; in series [2] it was 210 nM.

With `CC1CCc2nc3cc(Cl)ccc3c(NCCCCCCNc3c4c(nc5cc(Cl)ccc35)CCC(C)C4)c2C1` (stereo unspecified), the values for the IC50 in series [1] and in [2] were 7800 nM and 30 nM, respectively. Further, the selectivity ratio in [3] came out at 260.

With `CC1(C)CCc2c(nc3cc(Cl)ccc3c2NCCCCCCNc2c3c(nc4cc(Cl)ccc24)CC(C)(C)CC3)C1`, the IC50 stood at 1500 nM in [1] and 30 nM in series [2]. For the same compound, in series [3], the selectivity ratio stood at 50.

As to `Clc1ccc2c(NCCCCCCNc3c4c(nc5cc(Cl)ccc35)CCCC4)c3c(nc2c1)CCCC3`, the figures for the IC50 in series [5], in series [1] and in [2] were 17300 nM, 1800 nM and 20 nM, respectively. The inhibition in [7] was 36.9%. The selectivity ratio in series [3] turned out to be 90.

Consider `CC1(C)CCc2c(nc3ccc([N+](=O)[O-])cc3c2NCCCCCCNc2c3c(nc4ccc([N+](=O)[O-])cc24)CC(C)(C)CC3)C1`, for which the IC50 came to 7900 nM in series [1] and 40 nM in [2]. The selectivity ratio in series [3] is 198.

In the case of `c1ccc2c(NCCCCCCCCCCNc3c4c(nc5ccccc35)CCCC4)c3c(nc2c1)CCCC3`, the values for the selectivity ratio in series [4] and in [3] were 12.9 and 16.4, respectively. Moreover, the IC50 in [6] came to 140 nM; in series [1], 1800 nM; in [2], 110 nM.

In the case of `c1ccc2c(NCCCCCCNc3c4c(nc5ccccc35)CCCC4)c3c(nc2c1)CCCC3`, the IC50 in series [1] is 2970 nM; in series [2], 100 nM. Also, the selectivity ratio in series [3] is 29.7.

As for `Nc1c2c(nc3ccc([N+](=O)[O-])cc13)CCCC2`, the IC50 in series [1] is 44600 nM; in series [2], 3230 nM.

Turning to `CC1CCc2c(nc3ccc([N+](=O)[O-])cc3c2NCCCCCCNc2c3c(nc4ccc([N+](=O)[O-])cc24)CC(C)CC3)C1` (stereo unspecified), the results for the IC50 in [5], in series [1] and in series [2] were 5200 nM, 25000 nM and 20 nM, respectively. Further, the inhibition in [7] worked out at 56.7%. In [3], the selectivity ratio was 1250.

Consider `c1ccc2c(NCCCCCCCNc3c4c(nc5ccccc35)CCCC4)c3c(nc2c1)CCCC3`, for which the selectivity ratio in series [4] came out at 8.64; in series [3], 27.1. The IC50 in series [6] was 220 nM; in series [1], 1900 nM; in [2], 70 nM.

Consider `CCOC1CCc2nc3cc(Cl)ccc3c(NCCCCCCCCCNc3c4c(nc5cc(Cl)ccc35)CCC(OCC)C4)c2C1` (stereo unspecified), for which the values for the IC50 in series [6], in series [1] and in [2] were 160 nM, 1740 nM and 200 nM, respectively. For the same compound, the inhibition in series [7] was determined as 25%. Further, in [3], the selectivity ratio is 9.

`COc1ccc2nc3c(c(NCCCCCCCCCNc4c5c(nc6ccc(OC)cc46)CCCC5)c2c1)CCCC3`: the IC50 was determined as 14900 nM in [5], 160 nM in series [6], 1700 nM in series [1] and 110 nM in [2]. Further, in [7], the inhibition was found to be 62.2%. Besides, the selectivity ratio in [3] stood at 15.

`CCN(CC)CCCC(C)Nc1ccnc2cc(Cl)ccc12` (stereo unspecified) [CHLOROQUINE]: the figures for the IC50 in series [8], in [9] and in series [1] were 3.01 equiv, 1.91 equiv and 18400 nM, respectively.

Take `c1ccc2c(NCCCCCNc3c4c(nc5ccccc35)CCCC4)c3c(nc2c1)CCCC3`: the selectivity ratio in series [4] is 3.27; in series [3], 2.86. The IC50 was found to be 550 nM in [6], 1800 nM in [1] and 630 nM in series [2].

For `CCCC1CCc2nc3ccccc3c(N)c2C1` (stereo unspecified), the values for the IC50 in [1] and in [2] were 43000 nM and 1520 nM, respectively.

Consider `Nc1c2c(nc3ccccc13)CCCC2` [TACRINE], for which the IC50 in series [1] was over 100000 nM; in [2], 12500 nM.

Regarding `CC1(C)CCc2c(nc3ccccc3c2NCCCCCCNc2c3c(nc4ccccc24)CC(C)(C)CC3)C1`, the IC50 in series [1] turned out to be 1800 nM; in series [2] it was 30 nM. In addition, in [3], the selectivity ratio is 60.
